Biological target: T1, UniProt Q8VGC6
T1 sequence (whole entry): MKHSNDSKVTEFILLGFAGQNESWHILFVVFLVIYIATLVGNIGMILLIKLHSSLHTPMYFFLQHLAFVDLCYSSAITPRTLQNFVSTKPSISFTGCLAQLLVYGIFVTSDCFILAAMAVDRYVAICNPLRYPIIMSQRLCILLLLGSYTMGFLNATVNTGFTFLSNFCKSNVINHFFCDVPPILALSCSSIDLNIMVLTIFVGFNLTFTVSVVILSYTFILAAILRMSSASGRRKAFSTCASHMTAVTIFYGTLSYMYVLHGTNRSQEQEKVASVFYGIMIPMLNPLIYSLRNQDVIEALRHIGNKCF
Conditions: stereoisomer not certain
How it was run: (§1)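 Transient luciferase assays in mammalian cell lines were common, though methods varied by source. The values come from published papers and their supplementary material, with extra details from the original authors when needed. Responsive refers to a measured signal the original authors judged statistically different from baseline, and non-responsive (inactive) to the remainder.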
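Note: active if original authors judged signal statistically different from baseline.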

| SMILES | odorant receptor agonist call |
| --- | --- |
| CC(=O)OCc1ccc2c(c1)OCO2 | active |
| Cc1occc1SSc1ccoc1C | inactive |
| C=C(CC)CCCC(C)(C)O | inactive |
| Cc1ccc(C(C)C)c(O)c1 | inactive |
| CCCCCCCCCC=CC=O | inactive |
| CCC=CCCCCC=O | inactive |
| CCSCC | inactive |
| CC(C)CS | inactive |
| Cc1ccc(OC(=O)C(C)C)cc1 | inactive |
| CCN(CC)CC | inactive |
| CCc1nccnc1CC | inactive |
| C=CC(C)=CCC=C(C)CCC=C(C)C | inactive |
| c1ccc2ncccc2c1 | inactive |
| CC(=O)OC1(C)CCC23CC1C(C)(C)C2CCC3C (centres undefined) | inactive |
| CCCCCC(C)O (centres undefined) | inactive |
| CCCCCCCCOC=O | inactive |
| CCCC(C)C(=O)OCC (centres undefined) | inactive |
| CCCCCCCCCCCO | inactive |
| O=C(O)CCCCCBr | inactive |

| SMILES | odorant receptor agonist call |
| --- | --- |
| CSSSC | inactive |
| Cc1ccccc1OC(=O)C(C)C | inactive |
| CCCCCCC(C)O (centres undefined) | inactive |
| CC1(C)CC(=O)CC(=O)C1 | inactive |
| C1CCOCC1 | inactive |
| C=CC(=C)CCC=C(C)C | inactive |
| CC(C)CCN | inactive |
| C=C1C2CCC(C2)C1(C)C (centres undefined) | inactive |
| CC(C)=CCCC(C)=CCOC(=O)C(C)C | inactive |
| CCCCCCCOC(=O)C(C)C | inactive |
| Cc1ccc(C(C)C)cc1 | inactive |
| CC(C)=C1CCC(C)CC1=O (centres undefined) | inactive |
| CCCCCCC(=O)OCCCC | inactive |
| CCc1ccccc1O | inactive |
| OCC=Cc1ccccc1 | inactive |
| COc1nccnc1C | inactive |
| C=C(C)C1CCC2(C)OC2C1 (centres undefined) | inactive |
| O=C(O)CCCCCCCCC(=O)O | inactive |

Biological target: T2, UniProt Q8VGJ3
T2 sequence (whole entry): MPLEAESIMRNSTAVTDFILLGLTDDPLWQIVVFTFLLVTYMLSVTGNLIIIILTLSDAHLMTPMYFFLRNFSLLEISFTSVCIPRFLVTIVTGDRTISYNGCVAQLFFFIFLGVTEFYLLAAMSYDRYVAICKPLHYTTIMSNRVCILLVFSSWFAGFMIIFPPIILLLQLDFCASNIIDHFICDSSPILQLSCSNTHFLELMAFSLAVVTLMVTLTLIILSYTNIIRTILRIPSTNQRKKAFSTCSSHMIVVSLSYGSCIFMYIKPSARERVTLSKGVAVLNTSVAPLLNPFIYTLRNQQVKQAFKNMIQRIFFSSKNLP
Conditions: stereoisomer not certain
How it was run: as §1

| SMILES | odorant receptor agonist call |
| --- | --- |
| CC(=O)OCc1ccc2c(c1)OCO2 | inactive |
| Cc1occc1SSc1ccoc1C | inactive |
| C=C(CC)CCCC(C)(C)O | inactive |
| Cc1ccc(C(C)C)c(O)c1 | inactive |
| CCCCCCCCCC=CC=O | inactive |
| CCC=CCCCCC=O | inactive |
| CCSCC | inactive |
| CC(C)CS | inactive |
| Cc1ccc(OC(=O)C(C)C)cc1 | inactive |
| CCN(CC)CC | inactive |
| CCc1nccnc1CC | inactive |
| C=CC(C)=CCC=C(C)CCC=C(C)C | inactive |
| c1ccc2ncccc2c1 | inactive |
| CC(=O)OC1(C)CCC23CC1C(C)(C)C2CCC3C (centres undefined) | inactive |
| CCCCCC(C)O (centres undefined) | inactive |
| CCCCCCCCOC=O | inactive |
| CCCC(C)C(=O)OCC (centres undefined) | inactive |
| CCCCCCCCCCCO | inactive |
| O=C(O)CCCCCBr | inactive |

| SMILES | odorant receptor agonist call |
| --- | --- |
| CSSSC | inactive |
| Cc1ccccc1OC(=O)C(C)C | inactive |
| CCCCCCC(C)O (centres undefined) | inactive |
| CC1(C)CC(=O)CC(=O)C1 | inactive |
| C1CCOCC1 | inactive |
| C=CC(=C)CCC=C(C)C | inactive |
| CC(C)CCN | inactive |
| C=C1C2CCC(C2)C1(C)C (centres undefined) | inactive |
| CC(C)=CCCC(C)=CCOC(=O)C(C)C | inactive |
| CCCCCCCOC(=O)C(C)C | inactive |
| Cc1ccc(C(C)C)cc1 | inactive |
| CC(C)=C1CCC(C)CC1=O (centres undefined) | inactive |
| CCCCCCC(=O)OCCCC | inactive |
| CCc1ccccc1O | inactive |
| OCC=Cc1ccccc1 | inactive |
| COc1nccnc1C | inactive |
| C=C(C)C1CCC2(C)OC2C1 (centres undefined) | inactive |
| O=C(O)CCCCCCCCC(=O)O | inactive |

Reference: the M2OR odorant receptor database
